Key:
A549 = experiment: Antiproliferative activity against human A549 cells after 2 days by spectrophotometric analysis; format: functional; details: A549, 48 h
HeLa = experiment: Antiproliferative activity against human HeLa cells after 2 days by spectrophotometric analysis; format: functional; details: 48 h
Procedure, shortened: (§1)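 Cells from ATCC were kept in RPMI 1640 with 5% FBS. They were exposed to graded concentrations in DMSO/RPMI for 48 h at 37 C under 5% CO2, then fixed with 50% trichloroacetic acid. Cellular protein was read at 540 nm at time zero and at 48 h, with and without compound. TGI (100% growth inhibition) was taken from the concentration-response curve.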

OVCAR-3 = experiment: Antiproliferative activity against human OVCAR3 cells after 2 days by spectrophotometric analysis; format: functional; details: OVCAR-3, 48 h; procedure, shortened: as §1
U-87 MG = experiment: Antiproliferative activity against human U87MG cells after 2 days by spectrophotometric analysis; format: functional, U-87MG ATCC; details: 48 h
HepG2 = experiment: Antiproliferative activity against human HepG2 cells after 2 days by spectrophotometric analysis; format: functional; details: HepG2, 48 h
[1] = target: T1, Tyrosine-protein kinase receptor UFO (Homo sapiens, UniProt P30530); experiment: Inhibition of N-terminal His-tagged recombinant human AXL (473 to end amino acids) expressed by baculovirus in Sf9 cells using axltide substrate and ATP by ADP-Glo luminescence assay
T1 sequence (P30530 whole entry): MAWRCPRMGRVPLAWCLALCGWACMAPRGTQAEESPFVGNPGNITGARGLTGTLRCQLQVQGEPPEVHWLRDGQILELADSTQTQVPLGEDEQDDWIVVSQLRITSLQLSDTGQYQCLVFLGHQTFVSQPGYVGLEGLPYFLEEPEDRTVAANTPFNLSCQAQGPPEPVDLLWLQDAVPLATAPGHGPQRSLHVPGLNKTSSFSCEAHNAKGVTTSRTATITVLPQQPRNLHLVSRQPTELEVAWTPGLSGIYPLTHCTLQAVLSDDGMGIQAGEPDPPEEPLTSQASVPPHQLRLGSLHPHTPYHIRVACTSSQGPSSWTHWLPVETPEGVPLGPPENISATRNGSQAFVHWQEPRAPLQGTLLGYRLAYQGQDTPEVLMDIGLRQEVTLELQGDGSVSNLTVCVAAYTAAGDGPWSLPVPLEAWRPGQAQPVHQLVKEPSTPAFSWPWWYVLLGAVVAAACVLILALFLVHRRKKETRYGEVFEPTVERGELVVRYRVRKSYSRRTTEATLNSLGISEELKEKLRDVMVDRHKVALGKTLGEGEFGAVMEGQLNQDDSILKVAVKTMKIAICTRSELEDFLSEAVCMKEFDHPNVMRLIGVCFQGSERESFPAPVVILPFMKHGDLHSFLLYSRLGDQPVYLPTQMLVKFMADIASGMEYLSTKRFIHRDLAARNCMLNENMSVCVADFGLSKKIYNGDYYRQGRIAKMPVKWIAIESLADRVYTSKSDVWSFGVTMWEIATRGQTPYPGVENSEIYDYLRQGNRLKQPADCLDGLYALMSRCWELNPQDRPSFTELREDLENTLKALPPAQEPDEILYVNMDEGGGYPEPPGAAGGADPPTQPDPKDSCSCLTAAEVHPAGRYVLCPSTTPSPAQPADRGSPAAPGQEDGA

GI50 (A549) | GI50 (HeLa) | GI50 (OVCAR-3) | GI50 (U-87 MG) | GI50 (HepG2) | IC50 [1] | SMILES
> 30 µM | > 30 µM | > 30 µM | > 30 µM | > 30 µM | > 20 µM | Cc1ccc(Nc2ncc(C(F)(F)F)c(N3Cc4cccc(N(C)S(C)(=O)=O)c4C3)n2)cc1C
> 30 µM | 14 µM | > 30 µM | 29.4 µM | > 30 µM | > 20 µM | COc1ccc(Nc2ncc(C(F)(F)F)c(N3Cc4cccc(N(C)S(C)(=O)=O)c4C3)n2)cc1C(F)(F)F
2.1 µM | 1.7 µM | 1.8 µM | 3.7 µM | 1.2 µM | – | CN(c1ncccc1CNc1nc(Nc2ccc3c(c2)CC(=O)N3)ncc1C(F)(F)F)S(C)(=O)=O
> 30 µM | 10.9 µM | > 30 µM | > 30 µM | > 30 µM | > 20 µM | Cc1ccc(Nc2ncc(C(F)(F)F)c(N3Cc4cccc(N(C)S(C)(=O)=O)c4C3)n2)c(Cl)c1
> 30 µM | > 30 µM | > 30 µM | > 30 µM | > 30 µM | > 20 µM | Cc1cc(C)cc(Nc2ncc(C(F)(F)F)c(N3Cc4cccc(N(C)S(C)(=O)=O)c4C3)n2)c1
19 µM | 4.3 µM | 24.9 µM | 19.5 µM | 23 µM | – | CN(c1cccc2c1CN(c1nc(Nc3cccc(Oc4ccccc4)c3)ncc1C(F)(F)F)C2)S(C)(=O)=O
> 30 µM | 5.3 µM | > 30 µM | > 30 µM | > 30 µM | – | CN(c1cccc2c1CN(c1nc(Nc3cccc(C(F)(F)F)c3)ncc1C(F)(F)F)C2)S(C)(=O)=O
6.7 µM | 4.3 µM | 21.5 µM | 5.5 µM | 9.9 µM | > 30 µM | CN(c1cccc2c1CN(c1nc(Nc3cc(Cl)cc(C(F)(F)F)c3)ncc1C(F)(F)F)C2)S(C)(=O)=O
7.3 µM | 16.5 µM | > 30 µM | 6.2 µM | 25.6 µM | > 20 µM | COc1cc(Nc2ncc(C(F)(F)F)c(N3Cc4cccc(N(C)S(C)(=O)=O)c4C3)n2)c(OC)cc1Cl
24.8 µM | 7 µM | 0.63 µM | > 30 µM | 1.8 µM | – | COc1cc(Nc2ncc(C(F)(F)F)c(N3Cc4cccc(N(C)S(C)(=O)=O)c4C3)n2)cc(OC)c1
> 30 µM | > 30 µM | > 30 µM | > 30 µM | > 30 µM | > 20 µM | CN(c1cccc2c1CN(c1nc(Nc3ccc(C(F)(F)F)cc3)ncc1C(F)(F)F)C2)S(C)(=O)=O
20.7 µM | 10.6 µM | > 30 µM | > 30 µM | 19.1 µM | – | Cc1ccc(Nc2ncc(C(F)(F)F)c(N3Cc4cccc(N(C)S(C)(=O)=O)c4C3)n2)c(C)c1
> 30 µM | 6.5 µM | > 30 µM | > 30 µM | 16.8 µM | – | Cc1cc(F)ccc1Nc1ncc(C(F)(F)F)c(N2Cc3cccc(N(C)S(C)(=O)=O)c3C2)n1
> 30 µM | 9.2 µM | > 30 µM | 16.8 µM | 10.3 µM | > 20 µM | CN(c1cccc2c1CN(c1nc(Nc3cc(C(F)(F)F)cc(C(F)(F)F)c3)ncc1C(F)(F)F)C2)S(C)(=O)=O
> 30 µM | 17.2 µM | > 30 µM | > 30 µM | > 30 µM | > 20 µM | COc1ccc(C(F)(F)F)cc1Nc1ncc(C(F)(F)F)c(N2Cc3cccc(N(C)S(C)(=O)=O)c3C2)n1
2.5 µM | 0.79 µM | 2.4 µM | 6.8 µM | 1.9 µM | – | CN(c1cccc2c1CN(c1nc(Nc3ccc(N4CCOCC4)cc3)ncc1C(F)(F)F)C2)S(C)(=O)=O
12.1 µM | 6.3 µM | > 30 µM | > 30 µM | 9.8 µM | – | CN(c1cccc2c1CN(c1nc(Nc3ccc4c(c3)OCO4)ncc1C(F)(F)F)C2)S(C)(=O)=O
3.3 µM | 1.3 µM | 1.6 µM | 4.7 µM | 3.8 µM | – | COc1cc(N2CCN(C(C)=O)CC2)ccc1Nc1ncc(C(F)(F)F)c(N2Cc3cccc(N(C)S(C)(=O)=O)c3C2)n1
6.2 µM | 7.3 µM | > 50 µM | 29.8 µM | 8.6 µM | > 20 µM | CN(c1cccc2c1CN(c1nc(Nc3ccc(Nc4ccccc4)cc3)ncc1C(F)(F)F)C2)S(C)(=O)=O
> 30 µM | 23.9 µM | > 50 µM | > 30 µM | > 30 µM | > 20 µM | CN(c1cccc2c1CN(c1nc(Nc3ccccc3N3CCOCC3)ncc1C(F)(F)F)C2)S(C)(=O)=O
25.5 µM | 17.4 µM | > 30 µM | 28.3 µM | 19.6 µM | > 20 µM | Cc1cc(Cl)ccc1Nc1ncc(C(F)(F)F)c(N2Cc3cccc(N(C)S(C)(=O)=O)c3C2)n1
> 30 µM | 5.1 µM | > 30 µM | > 30 µM | 22.1 µM | – | COc1cc(Nc2ncc(C(F)(F)F)c(N3Cc4cccc(N(C)S(C)(=O)=O)c4C3)n2)cc(C(F)(F)F)c1
15.2 µM | 11.1 µM | > 50 µM | > 30 µM | 16 µM | > 20 µM | CN(c1cccc2c1CN(c1nc(Nc3ccc(Cl)c(C(F)(F)F)c3)ncc1C(F)(F)F)C2)S(C)(=O)=O

— ChEMBL document CHEMBL4325842, “Design, synthesis, and biological evaluation of novel aminopyrimidinylisoindolines as AXL kinase inhibitors” (Bioorg Med Chem Lett, 2018)
